Experiment [1] deals with A549. The experiment can be described thus: Cytotoxicity against human A549 cells assessed as reduction in cell viability at 500 uM after 48 hrs by CellTiter-Glo luminescent assay relative to control. Type of experiment: functional. Summed up: (§1)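 A549 cells kept in RPMI 1640 with 10% fetal bovine serum and 100 units per ml penicillin–streptomycin. Each molecule was applied at 50, 100, 250 and 500 μM, with viability read at 24 or 48 h by CellTiter-Glo luminescence. Values are expressed relative to untreated control (C), as the mean of three repeats with relative standard deviation.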

Experiment [2] has as its system A549. Briefly: Cytotoxicity against human A549 cells assessed as reduction in cell viability at 50 to 500 uM by CellTiter-Glo luminescent assay. It is filed as functional, cell-based. The settings on record: TDE = time-dependent effect. An outline of the steps: as §1
The test system of experiment [3] is A549. Briefly: Cytotoxicity against human A549 cells assessed as reduction in cell viability at 100 to 250 uM after 48 hrs by CellTiter-Glo luminescent assay. It is filed as functional, cell-based. Summed up:
as §1

The subject of experiment [4] is A549. Briefly: Cytotoxicity against human A549 cells assessed as reduction in cell viability at 50 uM after 48 hrs by CellTiter-Glo luminescent assay relative to control. Type of experiment: functional. Summed up:
as §1

In experiment [5] the test system is A549. The experiment can be described thus: Cytotoxicity against human A549 cells assessed as reduction in cell viability after 24 hrs by CellTiter-Glo luminescent assay. It is filed as functional, cell-based. Summed up:
as §1

Experiment [6] concerns A549. Briefly: Cytotoxicity against human A549 cells assessed as reduction in cell viability after 48 hrs by CellTiter-Glo luminescent assay. Type of experiment: functional, cell-based. An outline of the steps:
as §1

The subject of experiment [7] is A549. The experiment can be described thus: Cytotoxicity against human A549 cells assessed as reduction in cell viability at 250 uM after 48 hrs by CellTiter-Glo luminescent assay. Type of experiment: functional, cell-based. An outline of the steps: as §1
Experiment [8] relates to A549. Briefly: Cytotoxicity against human A549 cells assessed as reduction in cell viability at 50 to 500 uM after 24 hrs by CellTiter-Glo luminescent assay. It is filed as functional, cell-based. An outline of the steps:
as §1

The test system of experiment [9] is A549. Briefly: Cytotoxicity against human A549 cells assessed as reduction in cell viability at 500 uM after 24 hrs by CellTiter-Glo luminescent assay. Type of experiment: functional, cell-based. Summed up:
as §1

Each structure is given as a SMILES string. Calls of active or inactive are those of the source. The calls are words filed in the database; no cut-off is given here.

Consider `C/C=C/CSSC/C=C/C`, for which the Activity was 84% in the experiment on A549 [1], “Tde” in the experiment with A549 [2], 70% in the experiment on A549 [4] and “Dose-dependent effect” with A549 [5]. Further, the result in the experiment with A549 [3] was Active.

Turning to `C=CCCSSCCC=C`, the Activity with A549 [1] is 100%; with A549 [6] it was “Dose-dependent effect”; in the experiment with A549 [2], “Tde”; in the experiment with A549 [4], 68%; in the experiment on A549 [5], “Dose-dependent effect”. The result in the experiment on A549 [7] was Active.

With `C=CCSSCC=C` [DIALLYLDISULFIDE], the Activity was 65% with A549 [1], “Tde” with A549 [2], 54% with A549 [4] and “Dose-dependent effect” in the experiment with A549 [5].

For `C=CCCCCSSCCCCC=C`, the outcome in the experiment with A549 [8] was inactive.

With `CCCC=CCSSCC=CCCC` (mixture of isomers), in the experiment on A549 [9], the outcome was Active.

With `CCC/C=C/CSSC/C=C/CCC`, the result with A549 [9] was Active.
